This passage reports IC50 results from ChEMBL document CHEMBL2346629, “Discovery and characterization of novel allosteric FAK inhibitors” (Eur J Med Chem, 2013).

Some results are limits rather than exact numbers.

In test [1] the target is Tyrosine-protein kinase Yes (Homo sapiens, UniProt P07947). Nature of the test: Inhibition of YES (unknown origin) using [gamma-33P]ATP. The essentials: (§1)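 Radiometric kinase profiling service covering 288 kinases (261 wild-type, 27 mutant). Inhibition was read as incorporation from [γ-³³P]ATP.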
The target in test [2] is Mast/stem cell growth factor receptor Kit (Homo sapiens, UniProt P10721, D816V). Put plainly: Inhibition of c-Kit D816V mutant (unknown origin) using [gamma-33P]ATP. The essentials:
as §1

Test [3] addresses Mitogen-activated protein kinase kinase kinase 9 (Homo sapiens, UniProt P80192). Put plainly: Inhibition of MLK1 (unknown origin) using [gamma-33P]ATP. The essentials: as §1
In test [4] the target is Mitogen-activated protein kinase kinase kinase kinase 4 (Homo sapiens, UniProt O95819). Put plainly: Inhibition of HGK (unknown origin) using [gamma-33P]ATP. In short, it runs like this:
as §1

The target in test [5] is Myosin light chain kinase, smooth muscle (Homo sapiens, UniProt Q15746). Nature of the test: Inhibition of MLCK (unknown origin) using [gamma-33P]ATP. The essentials: as §1
Test [6] concerns the target Mitogen-activated protein kinase kinase kinase kinase 2 (Homo sapiens, UniProt Q12851). Nature of the test: Inhibition of GCK (unknown origin) using [gamma-33P]ATP. The essentials:
as §1

The target of test [7] is Tyrosine-protein kinase Fgr (Homo sapiens, UniProt P09769). Nature of the test: Inhibition of FGR (unknown origin) using [gamma-33P]ATP. In short, it runs like this:
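Reaction Biology HotSpot radiometric profiling panel of 288 kinases (261 wild-type, 27 mutant). Kinase activity was read out by incorporation of [γ-33P]ATP.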

Test [8] deals with Tyrosine-protein kinase Fyn (Homo sapiens, UniProt P06241). Nature of the test: Inhibition of FYN (unknown origin) using [gamma-33P]ATP. The essentials: as §1
Test [9] deals with Serine/threonine-protein kinase Chk2 (Homo sapiens, UniProt O96017). Put plainly: Inhibition of CHK2 (unknown origin) using [gamma-33P]ATP. In short, it runs like this: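 Radiometric profiling across 288 kinases (261 wild-type, 27 mutant), run as an outsourced service. Inhibition read out as [gamma-33P]ATP incorporation into substrate.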
Test [10] has as its target T1, Protein-tyrosine kinase 2-beta (Homo sapiens, UniProt Q14289). Put plainly: Inhibition of human 6His-tagged unphosphorylated PYK2 (1 to 967) using Poly-(GT)-biotin as substrate by AlphaScreen assay in presence of [gamma-33P]ATP. On the technique in general: Alpha assays give light when donor and acceptor beads are brought close together.
Test [11] concerns the target T1, Protein-tyrosine kinase 2-beta. Put plainly: Inhibition of human GST-tagged phosphorylated full length PYK2 (1 to 967) using Poly-(GT)-biotin as substrate by HTRF analysis in presence of [gamma-33P]ATP. On the technique in general: TR-FRET usually uses a lanthanide donor and a delayed reading to cut background.
Test [12] can be described thus: Inhibition of PDGFRa D824V mutant (unknown origin) using [gamma-33P]ATP. Also on record: species or system Homo sapiens.
Test [13] has as its target T2, Focal adhesion kinase 1 (Homo sapiens, UniProt Q05397). Nature of the test: Inhibition of human FLAG-tagged unphosphorylated full length FAK expressed in baculovirus expression system incubated for 60 mins prior to 1000 uM of ATP addition by AlphaScreen assay.
Test [14] concerns the target T2, Focal adhesion kinase 1. Put plainly: Inhibition of human FLAG-tagged unphosphorylated full length FAK expressed in baculovirus expression system incubated for 5 mins prior to 1000 uM of ATP addition by AlphaScreen assay.
The target in test [15] is T2, Focal adhesion kinase 1. Nature of the test: Inhibition of human FLAG-tagged unphosphorylated full length FAK expressed in baculovirus expression system incubated for 60 mins prior to 0.5 uM of ATP addition by AlphaScreen assay.
The target in test [16] is T2, Focal adhesion kinase 1. Put plainly: Inhibition of human FLAG-tagged unphosphorylated full length FAK expressed in baculovirus expression system incubated for 5 mins prior to 0.5 uM ATP addition by AlphaScreen assay.
Test [17] concerns the target T2, Focal adhesion kinase 1. Put plainly: Inhibition of human GST-tagged phosphorylated full length FAK incubated for 60 mins prior to 1000 uM of ATP addition by HTRF analysis.
In test [18] the target is T2, Focal adhesion kinase 1. Put plainly: Inhibition of human GST-tagged phosphorylated full length FAK incubated for 5 mins prior to 1000 uM of ATP addition by HTRF analysis.
In test [19] the target is T2, Focal adhesion kinase 1. Nature of the test: Inhibition of human GST-tagged phosphorylated full length FAK incubated for 60 mins prior to 0.5 uM of ATP addition by HTRF analysis.
Test [20] has as its target T2, Focal adhesion kinase 1. Put plainly: Inhibition of human GST-tagged phosphorylated full length FAK incubated for 5 mins prior to 0.5 uM of ATP addition by HTRF analysis.
Test [21] has as its target T2, Focal adhesion kinase 1.
For test [22], the target named is T2, Focal adhesion kinase 1. The source holds these as a separate data set.
Test [23] concerns the target T2, Focal adhesion kinase 1. This is another data set of the same source.
Test [24] has as its target T2, Focal adhesion kinase 1. The source holds these as a separate data set.

T2 sequence (Q05397 whole entry): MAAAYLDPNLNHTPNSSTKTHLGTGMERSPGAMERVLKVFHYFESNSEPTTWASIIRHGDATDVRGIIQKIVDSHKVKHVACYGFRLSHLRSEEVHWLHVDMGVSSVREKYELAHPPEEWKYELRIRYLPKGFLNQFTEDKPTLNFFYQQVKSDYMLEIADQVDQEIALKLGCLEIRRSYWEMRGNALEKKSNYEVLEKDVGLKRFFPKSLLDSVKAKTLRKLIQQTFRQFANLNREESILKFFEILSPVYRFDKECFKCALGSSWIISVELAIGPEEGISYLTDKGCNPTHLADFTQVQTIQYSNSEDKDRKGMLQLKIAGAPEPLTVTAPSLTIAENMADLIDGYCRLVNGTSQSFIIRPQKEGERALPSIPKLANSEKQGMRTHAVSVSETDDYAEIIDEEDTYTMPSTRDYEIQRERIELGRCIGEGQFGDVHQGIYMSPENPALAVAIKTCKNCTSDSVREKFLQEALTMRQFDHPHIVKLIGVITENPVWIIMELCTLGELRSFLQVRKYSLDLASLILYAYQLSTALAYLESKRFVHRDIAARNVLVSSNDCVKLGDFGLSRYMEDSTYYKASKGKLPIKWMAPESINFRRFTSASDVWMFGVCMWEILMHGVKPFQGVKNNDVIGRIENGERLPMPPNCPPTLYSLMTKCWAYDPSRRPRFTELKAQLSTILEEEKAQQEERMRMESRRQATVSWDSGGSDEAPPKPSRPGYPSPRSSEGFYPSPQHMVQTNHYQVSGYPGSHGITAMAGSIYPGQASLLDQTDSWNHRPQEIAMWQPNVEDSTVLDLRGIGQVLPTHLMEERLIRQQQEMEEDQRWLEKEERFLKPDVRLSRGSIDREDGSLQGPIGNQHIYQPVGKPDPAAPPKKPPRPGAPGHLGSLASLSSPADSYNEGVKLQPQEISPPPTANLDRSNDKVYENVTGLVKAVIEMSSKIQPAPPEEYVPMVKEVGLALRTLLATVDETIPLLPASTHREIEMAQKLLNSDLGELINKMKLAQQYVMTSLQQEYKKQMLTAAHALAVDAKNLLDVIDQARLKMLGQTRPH
Sequence of Tyrosine-protein kinase Yes (P07947 whole entry): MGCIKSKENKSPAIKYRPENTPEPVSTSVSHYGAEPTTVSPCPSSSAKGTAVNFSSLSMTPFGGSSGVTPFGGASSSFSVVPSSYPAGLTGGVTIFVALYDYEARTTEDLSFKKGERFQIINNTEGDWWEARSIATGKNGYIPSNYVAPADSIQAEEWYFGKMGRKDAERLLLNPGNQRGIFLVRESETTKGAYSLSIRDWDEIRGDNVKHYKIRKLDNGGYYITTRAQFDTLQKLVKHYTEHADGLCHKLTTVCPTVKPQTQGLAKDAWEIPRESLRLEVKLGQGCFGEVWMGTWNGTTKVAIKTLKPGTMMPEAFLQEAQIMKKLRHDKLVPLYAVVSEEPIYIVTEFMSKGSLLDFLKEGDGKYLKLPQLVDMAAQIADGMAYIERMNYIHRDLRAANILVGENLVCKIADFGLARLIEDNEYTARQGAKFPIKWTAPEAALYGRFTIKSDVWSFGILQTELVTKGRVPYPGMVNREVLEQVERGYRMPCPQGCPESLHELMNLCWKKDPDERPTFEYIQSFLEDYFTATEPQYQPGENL
Sequence of Mitogen-activated protein kinase kinase kinase 9 (P80192 whole entry): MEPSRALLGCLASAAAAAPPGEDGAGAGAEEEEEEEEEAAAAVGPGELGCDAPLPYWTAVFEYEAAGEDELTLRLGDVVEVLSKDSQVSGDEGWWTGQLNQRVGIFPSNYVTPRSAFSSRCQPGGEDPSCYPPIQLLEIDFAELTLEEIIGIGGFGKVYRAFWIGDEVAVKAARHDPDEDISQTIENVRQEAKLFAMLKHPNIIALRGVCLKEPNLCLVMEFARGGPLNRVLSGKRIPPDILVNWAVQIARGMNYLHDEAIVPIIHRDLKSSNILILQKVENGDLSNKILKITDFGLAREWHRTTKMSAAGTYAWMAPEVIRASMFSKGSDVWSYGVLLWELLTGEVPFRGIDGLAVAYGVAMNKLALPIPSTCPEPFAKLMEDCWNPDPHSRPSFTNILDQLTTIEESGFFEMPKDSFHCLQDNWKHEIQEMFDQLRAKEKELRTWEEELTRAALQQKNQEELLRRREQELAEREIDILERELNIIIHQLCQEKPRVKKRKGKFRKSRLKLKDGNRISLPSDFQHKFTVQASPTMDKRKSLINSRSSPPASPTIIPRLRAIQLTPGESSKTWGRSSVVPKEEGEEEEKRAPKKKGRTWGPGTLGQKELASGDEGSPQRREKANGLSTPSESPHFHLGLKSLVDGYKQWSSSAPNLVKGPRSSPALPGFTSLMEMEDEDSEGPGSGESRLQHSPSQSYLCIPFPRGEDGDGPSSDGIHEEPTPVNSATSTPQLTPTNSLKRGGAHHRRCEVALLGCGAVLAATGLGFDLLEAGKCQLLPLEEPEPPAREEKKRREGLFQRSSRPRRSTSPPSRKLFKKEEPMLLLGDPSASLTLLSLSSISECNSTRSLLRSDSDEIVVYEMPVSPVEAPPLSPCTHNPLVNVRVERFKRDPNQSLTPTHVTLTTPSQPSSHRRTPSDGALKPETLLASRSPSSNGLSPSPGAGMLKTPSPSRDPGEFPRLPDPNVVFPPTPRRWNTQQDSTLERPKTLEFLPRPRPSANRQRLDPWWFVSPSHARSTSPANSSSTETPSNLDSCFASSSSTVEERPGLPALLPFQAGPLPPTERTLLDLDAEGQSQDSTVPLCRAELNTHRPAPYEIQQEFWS
Sequence of Mast/stem cell growth factor receptor Kit (P10721 26-976 D816V limits assumed): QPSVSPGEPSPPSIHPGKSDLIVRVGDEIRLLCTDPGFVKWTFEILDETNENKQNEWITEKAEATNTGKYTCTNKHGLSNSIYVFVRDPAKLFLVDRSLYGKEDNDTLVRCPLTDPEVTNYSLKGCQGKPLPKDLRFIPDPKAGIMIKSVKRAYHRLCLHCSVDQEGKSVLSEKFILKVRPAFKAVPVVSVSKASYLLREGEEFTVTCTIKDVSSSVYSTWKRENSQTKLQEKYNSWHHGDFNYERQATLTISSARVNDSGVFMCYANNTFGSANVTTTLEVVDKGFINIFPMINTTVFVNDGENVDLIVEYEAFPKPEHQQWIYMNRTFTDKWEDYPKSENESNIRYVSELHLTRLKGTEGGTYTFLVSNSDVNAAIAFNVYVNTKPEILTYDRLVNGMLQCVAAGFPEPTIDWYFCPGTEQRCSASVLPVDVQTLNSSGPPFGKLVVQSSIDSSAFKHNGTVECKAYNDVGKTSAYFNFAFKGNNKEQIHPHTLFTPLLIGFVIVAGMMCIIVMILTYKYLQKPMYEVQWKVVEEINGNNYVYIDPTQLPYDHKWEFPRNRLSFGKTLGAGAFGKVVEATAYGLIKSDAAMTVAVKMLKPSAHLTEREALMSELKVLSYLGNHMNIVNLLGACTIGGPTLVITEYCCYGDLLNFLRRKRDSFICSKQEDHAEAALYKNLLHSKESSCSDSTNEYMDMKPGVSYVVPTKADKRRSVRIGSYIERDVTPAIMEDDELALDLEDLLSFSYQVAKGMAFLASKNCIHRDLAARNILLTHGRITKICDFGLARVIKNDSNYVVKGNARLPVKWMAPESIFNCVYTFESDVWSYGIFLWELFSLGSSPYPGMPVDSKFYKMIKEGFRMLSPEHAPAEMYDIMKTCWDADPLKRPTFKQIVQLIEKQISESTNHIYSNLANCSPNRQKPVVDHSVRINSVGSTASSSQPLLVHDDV
Sequence of Serine/threonine-protein kinase Chk2 (O96017 whole entry): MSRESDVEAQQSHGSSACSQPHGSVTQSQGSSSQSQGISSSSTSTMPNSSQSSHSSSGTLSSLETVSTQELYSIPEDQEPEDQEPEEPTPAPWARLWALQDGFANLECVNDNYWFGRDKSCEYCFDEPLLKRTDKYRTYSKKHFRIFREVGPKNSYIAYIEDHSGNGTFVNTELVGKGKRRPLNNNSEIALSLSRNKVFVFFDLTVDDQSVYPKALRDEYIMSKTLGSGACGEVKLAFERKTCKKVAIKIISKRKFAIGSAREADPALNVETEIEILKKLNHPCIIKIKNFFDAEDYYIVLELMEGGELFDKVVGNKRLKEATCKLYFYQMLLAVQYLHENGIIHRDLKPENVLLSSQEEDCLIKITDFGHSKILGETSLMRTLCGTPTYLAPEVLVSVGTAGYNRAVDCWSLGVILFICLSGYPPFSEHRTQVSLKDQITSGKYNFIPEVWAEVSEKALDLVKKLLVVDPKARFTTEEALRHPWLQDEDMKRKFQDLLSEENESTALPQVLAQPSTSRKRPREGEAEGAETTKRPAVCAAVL
Sequence of Tyrosine-protein kinase Fyn (P06241 whole entry): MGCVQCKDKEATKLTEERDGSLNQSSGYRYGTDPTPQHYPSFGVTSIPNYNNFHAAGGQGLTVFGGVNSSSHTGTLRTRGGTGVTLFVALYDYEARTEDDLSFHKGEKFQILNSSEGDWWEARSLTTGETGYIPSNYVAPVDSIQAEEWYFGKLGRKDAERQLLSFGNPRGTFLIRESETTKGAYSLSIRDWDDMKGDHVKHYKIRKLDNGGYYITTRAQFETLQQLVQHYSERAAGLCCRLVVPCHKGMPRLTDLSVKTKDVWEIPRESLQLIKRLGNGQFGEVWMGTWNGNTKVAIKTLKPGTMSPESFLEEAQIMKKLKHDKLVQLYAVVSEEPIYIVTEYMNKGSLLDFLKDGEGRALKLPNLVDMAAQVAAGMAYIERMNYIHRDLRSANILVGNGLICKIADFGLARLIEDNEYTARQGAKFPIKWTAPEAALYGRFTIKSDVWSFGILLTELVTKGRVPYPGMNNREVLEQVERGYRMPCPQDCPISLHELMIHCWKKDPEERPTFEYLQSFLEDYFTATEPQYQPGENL

Turning to `CCc1ccc(-c2ccc3c(c2)-c2n[nH]cc2S(=O)(=O)N3C)cc1`, the IC50 was 1.8 µM in [1]; 2.8 µM in test [2]; 0.37 µM in test [3]; 1.6 µM in test [4]; 4 µM in [5]; 3 µM in test [6]. For the same molecule, the figures for the IC50 in test [7], in test [8] and in test [9] were 1.9 µM, 2.8 µM and 3.4 µM, respectively.
Regarding `CCc1ccc(-c2ccc3c(c2)-c2c(cnn2CC)S(=O)(=O)N3C)cc1`, the IC50 in [10] is over 30 µM; in test [11], over 30 µM; in [12], over 10 µM; in test [1], over 10 µM; in test [2], over 10 µM; in [3], over 10 µM. Also, the IC50 in test [4], in test [5], in [6], in test [7], in test [8] and in test [9] was over 10 µM throughout. In addition, the IC50 is 3.2 µM against Focal adhesion kinase 1 [13]; over 10 µM against Focal adhesion kinase 1 [14]; 3.2 µM at Focal adhesion kinase 1 [15]; over 10 µM at Focal adhesion kinase 1 [16]; over 30 µM at Focal adhesion kinase 1 [17]; over 30 µM on Focal adhesion kinase 1 [18]. For the same molecule, the IC50 is over 30 µM against Focal adhesion kinase 1 [19]; over 30 µM on Focal adhesion kinase 1 [20]; 1 µM on Focal adhesion kinase 1 [21]; 3 µM against Focal adhesion kinase 1 [22]; 1.3 µM against Focal adhesion kinase 1 [23]; 1.6 µM at Focal adhesion kinase 1 [24].

By IC50 is commonly meant the midpoint of a concentration-inhibition curve.
